# How the values were obtained:
# [1] = Antitubercular activity against Mycobacterium tuberculosis H37Ra ATCC 25177 dormant stage infected in human THP1 cells measured on day 12 by nitrate reductase assay; type: functional, THP-1; settings: ATCC 25177, 288 h
# [2] = Antitubercular activity against Mycobacterium tuberculosis H37Ra ATCC 25177 active stage infected in human THP1 cells measured on day 8 by nitrate reductase assay; type: functional, THP-1; settings: ATCC 25177, 192 h
# [3] = Antitubercular activity against Mycobacterium tuberculosis H37Ra ATCC 25177 active stage measured on day 8 by XTT reduction menadione based two-fold dilution assay; type: functional; settings: ATCC 25177, 192 h
# Summary of the method: (§1)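 M. tuberculosis H37Ra ATCC 25177 was exposed to 0.7–100 μg/mL in two-fold steps (0.7, 1.5, 3.1 … 100). Active stage was read after 8 days and dormant stage after 12 days of incubation. Inhibition was read by XTT reduction menadione assay (XRMA), absorbance 470 nm. MIC90 is the concentration giving ≥90% inhibition (µg/mL).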
# [4] = Antitubercular activity against Mycobacterium tuberculosis H37Ra ATCC 25177 dormant stage measured on day 12 by XTT reduction menadione based two-fold dilution assay; type: functional; settings: ATCC 25177, 288 h; summary of the method: as §1
# [5] = Antitubercular activity against Mycobacterium bovis BCG ATCC 35743 active stage measured on day 8 by nitrate reductase based two-fold dilution assay; type: functional, Mycobacterium bovis BCG str. ATCC 35743; settings: Mycobacterium tuberculosis variant bovis BCG, ATCC 35743, 192 h
# [6] = Antitubercular activity against Mycobacterium bovis BCG ATCC 35743 dormant stage measured on day 12 by nitrate reductase based two-fold dilution assay; type: functional, Mycobacterium bovis BCG str. ATCC 35743; settings: Mycobacterium tuberculosis variant bovis BCG, ATCC 35743, 288 h
# [7] = Cytotoxicity against human THP1 cells by MTT assay; type: toxicity, cell-based, THP-1; settings: for GI90: thp-1
# [8] = Cytotoxicity against human MCF7 cells by MTT assay; type: toxicity, cell-based; settings: for GI90: mcf7
# [9] = Cytotoxicity against human HCT116 cells by MTT assay; type: toxicity, cell-based, HCT-116; settings: for GI90: hct-116
# [10] = Selectivity index, ratio of GI50 for human MCF7 cells to MIC90 for Mycobacterium tuberculosis H37Ra ATCC 25177 active stage; type: toxicity, cell-based; settings: read-out: Selectivity Index
# Summary of the method: (§2)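 Cytotoxicity was measured on human MCF-7, HCT116 and THP-1 cells by MTT assay, with paclitaxel as reference. GI50 is the concentration inhibiting 50% of cell growth. The selectivity index is GI50 for the given cell line divided by MIC90 for the given mycobacterial strain and stage.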
# [11] = Selectivity index, ratio of GI50 for human MCF7 cells to MIC90 for Mycobacterium tuberculosis H37Ra ATCC 25177 dormant stage; type: toxicity, cell-based; settings: read-out: Selectivity Index
# Summary of the method: (§3)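 Cytotoxicity was measured on human MCF-7, HCT116 and THP-1 cells by MTT assay, with paclitaxel as reference. The selectivity index is GI50 for the given cell line divided by MIC90 for the given mycobacterial strain and stage.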
# [12] = Selectivity index, ratio of GI50 for human MCF7 cells to MIC90 for Mycobacterium bovis BCG ATCC 35743 active stage; type: toxicity, cell-based; settings: read-out: Selectivity Index; summary of the method: as §2
# [13] = Selectivity index, ratio of GI50 for human MCF7 cells to MIC90 for Mycobacterium bovis BCG ATCC 35743 dormant stage; type: toxicity, cell-based; settings: read-out: Selectivity Index; summary of the method: as §3
# [14] = Selectivity index, ratio of GI50 for human HCT116 cells to MIC90 for Mycobacterium tuberculosis H37Ra ATCC 25177 active stage; type: toxicity, cell-based, HCT-116; settings: read-out: Selectivity Index; summary of the method: as §2
# [15] = Selectivity index, ratio of GI50 for human HCT116 cells to MIC90 for Mycobacterium tuberculosis H37Ra ATCC 25177 dormant stage; type: toxicity, cell-based, HCT-116; settings: read-out: Selectivity Index; summary of the method: as §3
# [16] = Selectivity index, ratio of GI50 for human HCT116 cells to MIC90 for Mycobacterium bovis BCG ATCC 35743 active stage; type: toxicity, cell-based, HCT-116; settings: read-out: Selectivity Index; summary of the method: as §2
# [17] = Selectivity index, ratio of GI50 for human HCT116 cells to MIC90 for Mycobacterium bovis BCG ATCC 35743 dormant stage; type: toxicity, cell-based, HCT-116; settings: read-out: Selectivity Index; summary of the method: as §3
# [18] = Selectivity index, ratio of GI50 for human THP1 cells to MIC90 for Mycobacterium tuberculosis H37Ra ATCC 25177 active stage; type: toxicity, cell-based, THP-1; settings: read-out: Selectivity Index; summary of the method: as §2
# [19] = Selectivity index, ratio of GI50 for human THP1 cells to MIC90 for Mycobacterium tuberculosis H37Ra ATCC 25177 dormant stage; type: toxicity, cell-based, THP-1; settings: read-out: Selectivity Index; summary of the method: as §3
# [20] = Selectivity index, ratio of GI50 for human THP1 cells to MIC90 for Mycobacterium bovis BCG ATCC 35743 active stage; type: toxicity, cell-based, THP-1; settings: read-out: Selectivity Index; summary of the method: as §2
# [21] = Selectivity index, ratio of GI50 for human THP1 cells to MIC90 for Mycobacterium bovis BCG ATCC 35743 dormant stage; type: toxicity, cell-based, THP-1; settings: read-out: Selectivity Index; summary of the method: as §3
# Escherichia coli [22] = assay: Growth inhibition of Escherichia coli at 30 ug/ml; type: functional; settings: read-out: GI
# Escherichia coli [23] = assay: Growth inhibition of Escherichia coli at 10 ug/ml; type: functional; settings: read-out: GI
# Escherichia coli [24] = assay: Growth inhibition of Escherichia coli at 3 ug/ml; type: functional; settings: read-out: GI
# Summary of the method: (§4)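 Screened against Gram-negative E. coli and P. aeruginosa and Gram-positive S. aureus and B. subtilis. Compound was tested at 3 µg/ml, and the read-out is percent growth inhibition.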
# Pseudomonas aeruginosa [25] = assay: Growth inhibition of Pseudomonas aeruginosa at 30 ug/ml; type: functional; settings: read-out: GI
# Pseudomonas aeruginosa [26] = assay: Growth inhibition of Pseudomonas aeruginosa at 10 ug/ml; type: functional; settings: read-out: GI
# Pseudomonas aeruginosa [27] = assay: Growth inhibition of Pseudomonas aeruginosa at 3 ug/ml; type: functional; settings: read-out: GI; summary of the method: as §4
# Staphylococcus aureus [28] = assay: Growth inhibition of Staphylococcus aureus at 30 ug/ml; type: functional; settings: read-out: GI
# Staphylococcus aureus [29] = assay: Growth inhibition of Staphylococcus aureus at 10 ug/ml; type: functional; settings: read-out: GI
# Staphylococcus aureus [30] = assay: Growth inhibition of Staphylococcus aureus at 3 ug/ml; type: functional; settings: read-out: GI; summary of the method: as §4
# Bacillus subtilis [31] = assay: Growth inhibition of Bacillus subtilis at 30 ug/ml; type: functional; settings: read-out: GI
# Bacillus subtilis [32] = assay: Growth inhibition of Bacillus subtilis at 10 ug/ml; type: functional; settings: read-out: GI
# Bacillus subtilis [33] = assay: Growth inhibition of Bacillus subtilis at 3 ug/ml; type: functional; settings: read-out: GI; summary of the method: as §4
smiles,measurement,setting,value
CO[C@H]1/C=C/O[C@@]2(C)Oc3c(C)c(O)c4c(O)c(c(/C=N/N5CCN(C)CC5)c(O)c4c3C2=O)NC(=O)/C(C)=C\C=C\[C@H](C)[C@H](O)[C@@H](C)[C@@H](O)[C@@H](C)[C@H](OC(C)=O)[C@@H]1C [RIFAMPIN],MIC90,[1],0.7 µg/mL
same,MIC90,[2],0.5 µg/mL
same,IC50,[3],0.51 µg/mL
same,MIC90,[3],0.51 µg/mL
same,IC50,[4],0.75 µg/mL
same,MIC90,[4],0.75 µg/mL
same,IC50,[5],0.45 µg/mL
same,MIC90,[5],0.45 µg/mL
same,IC50,[6],0.81 µg/mL
same,MIC90,[6],0.81 µg/mL
same,GI90,[7],> 100 µg/mL
same,GI90,[8],> 100 µg/mL
same,GI90,[9],> 100 µg/mL
C/C(=N\Nc1nc(-c2ccc(C)cc2)cs1)c1sc(C)nc1C,MIC90,[1],82.8 µg/mL
same,MIC90,[2],74.3 µg/mL
same,IC50,[3],11.1 µg/mL
same,MIC90,[3],> 100 µg/mL
same,IC50,[4],8.35 µg/mL
same,MIC90,[4],65.8 µg/mL
same,IC50,[5],17.9 µg/mL
same,MIC90,[5],54.8 µg/mL
same,IC50,[6],9.67 µg/mL
same,MIC90,[6],83.2 µg/mL
same,GI50,[7]; THP1 cells,> 100 µg/mL
same,GI90,[7],> 100 µg/mL
same,GI50,[8]; MCF7 cells,> 100 µg/mL
same,GI90,[8],> 100 µg/mL
same,GI50,[9]; HCT116 cells,> 100 µg/mL
same,GI90,[9],> 100 µg/mL
same,selectivity ratio,[10],1
same,selectivity ratio,[11],2
same,selectivity ratio,[12],1
same,selectivity ratio,[13],10
same,selectivity ratio,[14],1
same,selectivity ratio,[15],2
same,selectivity ratio,[16],1
same,selectivity ratio,[17],10
same,selectivity ratio,[18],1
same,selectivity ratio,[19],2
same,selectivity ratio,[20],1
same,selectivity ratio,[21],10
same,inhibition of growth at 30 µg/mL,Escherichia coli [22],73.7%
same,inhibition of growth at 10 µg/mL,Escherichia coli [23],83.3%
same,inhibition of growth at 3 µg/mL,Escherichia coli [24],79.8%
same,inhibition of growth at 30 µg/mL,Pseudomonas aeruginosa [25],72.8%
same,inhibition of growth at 10 µg/mL,Pseudomonas aeruginosa [26],83.5%
same,inhibition of growth at 3 µg/mL,Pseudomonas aeruginosa [27],79.6%
same,inhibition of growth at 30 µg/mL,Staphylococcus aureus [28],72%
same,inhibition of growth at 10 µg/mL,Staphylococcus aureus [29],82.4%
same,inhibition of growth at 3 µg/mL,Staphylococcus aureus [30],78.6%
same,inhibition of growth at 30 µg/mL,Bacillus subtilis [31],69.9%
same,inhibition of growth at 10 µg/mL,Bacillus subtilis [32],81%
same,inhibition of growth at 3 µg/mL,Bacillus subtilis [33],76.9%

# From ChEMBL document CHEMBL3872252, “New bithiazolyl hydrazones: Novel synthesis, characterization and antitubercular evaluation” (Bioorg Med Chem Lett, 2017)
